Source: ChEMBL document CHEMBL4052630, “Design, synthesis and evaluation of scutellarein-O-acetamidoalkylbenzylamines as potential multifunctional agents for the treatment of Alzheimer's disease” (Eur J Med Chem, 2017)
Activity calls are given as the source filed them. The rule behind the calls is not given here.

Assays:
Acetylcholinesterase [1] = target: Acetylcholinesterase (Electrophorus electricus, UniProt O42275); experiment: Inhibition of electric eel AChE using acetylthiocholine iodide as substrate after 15 mins by Ellman's method
Chain of Acetylcholinesterase (Electrophorus electricus, UniProt O42275) (O42275 whole entry): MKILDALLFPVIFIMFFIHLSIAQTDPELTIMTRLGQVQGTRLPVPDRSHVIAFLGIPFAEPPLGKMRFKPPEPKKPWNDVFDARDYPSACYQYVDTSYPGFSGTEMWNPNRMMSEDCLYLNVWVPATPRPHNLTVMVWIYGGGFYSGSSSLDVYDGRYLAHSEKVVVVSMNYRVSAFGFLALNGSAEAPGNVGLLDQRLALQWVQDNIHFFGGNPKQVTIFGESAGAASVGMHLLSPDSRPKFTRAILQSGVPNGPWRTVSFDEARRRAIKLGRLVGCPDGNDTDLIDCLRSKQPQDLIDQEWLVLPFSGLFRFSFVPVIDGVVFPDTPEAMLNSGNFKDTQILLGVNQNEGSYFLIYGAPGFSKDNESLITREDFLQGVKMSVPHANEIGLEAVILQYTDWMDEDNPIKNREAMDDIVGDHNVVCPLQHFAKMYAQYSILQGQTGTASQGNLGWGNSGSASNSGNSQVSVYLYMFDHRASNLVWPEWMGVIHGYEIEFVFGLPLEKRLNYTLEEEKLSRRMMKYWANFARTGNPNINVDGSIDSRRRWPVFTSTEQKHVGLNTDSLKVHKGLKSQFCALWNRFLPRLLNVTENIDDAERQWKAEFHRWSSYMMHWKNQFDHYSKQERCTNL

[2] = target: Acetylcholinesterase (Electrophorus electricus) (UniProt O42275); experiment: Mixed type inhibition of electric eel AChE at 10 to 40 nM preincubated for 15 mins followed by varying levels of acetylthiocholine substrate addition by Lineweaver-Burk plot analysis
Chain of Acetylcholinesterase (Electrophorus electricus) (O42275 24-633 limits assumed): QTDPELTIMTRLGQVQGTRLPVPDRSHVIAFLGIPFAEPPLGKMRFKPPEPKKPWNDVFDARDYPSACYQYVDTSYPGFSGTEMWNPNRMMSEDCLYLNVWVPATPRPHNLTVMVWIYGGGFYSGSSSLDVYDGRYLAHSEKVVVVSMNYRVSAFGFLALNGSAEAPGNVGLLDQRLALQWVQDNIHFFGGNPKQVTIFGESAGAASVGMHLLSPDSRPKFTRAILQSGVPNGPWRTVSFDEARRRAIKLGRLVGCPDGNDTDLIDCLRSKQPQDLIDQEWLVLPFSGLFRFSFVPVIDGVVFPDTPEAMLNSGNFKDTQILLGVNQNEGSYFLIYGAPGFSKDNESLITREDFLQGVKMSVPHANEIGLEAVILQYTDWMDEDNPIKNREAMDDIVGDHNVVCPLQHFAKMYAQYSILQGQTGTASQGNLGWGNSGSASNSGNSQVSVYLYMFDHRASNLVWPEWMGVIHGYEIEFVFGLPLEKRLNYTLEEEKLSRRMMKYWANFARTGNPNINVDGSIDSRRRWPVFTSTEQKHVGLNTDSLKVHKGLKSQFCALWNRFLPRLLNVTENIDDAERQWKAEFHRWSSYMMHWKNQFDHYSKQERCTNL
Outline: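 Electric eel AChE (10 µL of 0.5 U/mL) in 0.1 M phosphate pH 8.0 with DTNB, pre-incubated 15 min at 37 °C with three inhibitor concentrations. Acetylthiocholine added at 0.1–0.4 mM and hydrolysis read at 412 nm, with an inhibitor-free control. Lineweaver-Burk plots by weighted least squares; slopes replotted against inhibitor concentration.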

SH-SY5Y = experiment: Cytotoxicity against human SH-SY5Y cells assessed as reduction in cell viability up to 10 uM after 24 hrs by MTT assay; type: cell-based
Outline: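 SH-SY5Y cells grown in DMEM with 10% FBS at 37 °C, 5% CO2, seeded 4 × 10^4 cells/well and incubated 24 h. Compounds given at 1, 10 and 100 µM (1% DMSO final) for 24 h. MTT (5 mg/ml) added for 4 h, cells lysed overnight in DMF/SDS, absorbance read at 590 nm against control. Three independent experiments.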

[3] = Metal chelating activity assessed as inhibition of Cu2+ induced amyloid beta (1 to 42) aggregation at 25 uM after 24 hrs by ThT-based fluorometric method relative to control
Outline: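 Aβ1-42 (25 µM) with Cu2+ (25 µM, one equivalent) in 20 mM HEPES pH 6.6 with NaCl, incubated 24 h at 37 °C ± compound (25 µM). Then 5 µM thioflavin T in glycine-NaOH pH 8.5 was added and read at ex 446/em 490 nm. Triplicate. % inhibition relative to no-compound control.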

[4] = target: Amyloid-beta precursor protein (Homo sapiens) (UniProt P05067); experiment: Inhibition of amyloid beta (1 to 42) (unknown origin) self aggregation at 50 uM after 24 hrs by ThT-based fluorometric method relative to control
Chain of Amyloid-beta precursor protein (Homo sapiens) (P05067 whole entry): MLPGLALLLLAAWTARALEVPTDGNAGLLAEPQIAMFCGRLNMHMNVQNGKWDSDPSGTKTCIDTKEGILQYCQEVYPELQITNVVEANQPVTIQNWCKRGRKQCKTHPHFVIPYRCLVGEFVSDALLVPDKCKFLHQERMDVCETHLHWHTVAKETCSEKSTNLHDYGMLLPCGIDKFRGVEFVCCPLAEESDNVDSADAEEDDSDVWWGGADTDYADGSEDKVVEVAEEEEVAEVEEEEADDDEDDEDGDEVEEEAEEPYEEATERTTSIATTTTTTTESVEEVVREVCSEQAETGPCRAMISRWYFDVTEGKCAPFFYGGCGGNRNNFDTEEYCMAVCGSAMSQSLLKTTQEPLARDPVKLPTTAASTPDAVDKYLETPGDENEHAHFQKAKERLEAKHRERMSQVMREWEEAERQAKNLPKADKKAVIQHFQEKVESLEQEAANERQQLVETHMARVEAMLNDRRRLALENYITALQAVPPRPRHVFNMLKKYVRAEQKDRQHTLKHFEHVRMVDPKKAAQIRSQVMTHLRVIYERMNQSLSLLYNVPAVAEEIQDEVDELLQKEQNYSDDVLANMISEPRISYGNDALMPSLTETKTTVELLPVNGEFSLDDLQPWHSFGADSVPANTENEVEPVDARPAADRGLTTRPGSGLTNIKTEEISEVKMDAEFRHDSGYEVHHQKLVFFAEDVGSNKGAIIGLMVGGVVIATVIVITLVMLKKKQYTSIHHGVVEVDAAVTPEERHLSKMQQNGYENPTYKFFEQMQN
Outline: (§1)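 Aβ1-42 (25 µM final) incubated 24 h at 37 °C with or without compound (1-50 µM) in 50 mM phosphate buffer pH 7.4. Thioflavin T (5 µM in glycine-NaOH pH 8.5) then added, fluorescence read at ex 446/em 490 nm. Inhibition = (1-IFi/IFc)×100 after background subtraction. Run in triplicate.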

PC-12 [5] = experiment: Neuroprotective activity against H2O2 induced cell injury in rat PC12 cells assessed as cell viability at 1 uM preincubated for 24 hrs followed by incubation with H2O2 for 2 hrs measured after 24 hrs by MTT assay (reference value: 43.9%); type: functional; conditions: read-out: Activity
Outline: (§2)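 PC12 cells in phenol-red-free DMEM with 10% FCS, plated at 10^5 cells/well. Cells preincubated 24 h with compound (1.0 or 10.0 µM; dissolved in 2% DMSO, diluted in PBS), then exposed to H2O2 100 µM for 2 h. Medium replaced; viability assessed 24 h later by MTT (4 h, 37 °C), lysis in DMF/SDS, A590.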

Acetylcholinesterase [6] = target: T1, Acetylcholinesterase (Rattus norvegicus, UniProt P37136); experiment: Inhibition of rat cortex homogenate AChE using acetylthiocholine iodide as substrate after 15 mins in presence of BuChE inhibitor iso-OMPA by Ellman's method
T1 sequence (P37136 whole entry): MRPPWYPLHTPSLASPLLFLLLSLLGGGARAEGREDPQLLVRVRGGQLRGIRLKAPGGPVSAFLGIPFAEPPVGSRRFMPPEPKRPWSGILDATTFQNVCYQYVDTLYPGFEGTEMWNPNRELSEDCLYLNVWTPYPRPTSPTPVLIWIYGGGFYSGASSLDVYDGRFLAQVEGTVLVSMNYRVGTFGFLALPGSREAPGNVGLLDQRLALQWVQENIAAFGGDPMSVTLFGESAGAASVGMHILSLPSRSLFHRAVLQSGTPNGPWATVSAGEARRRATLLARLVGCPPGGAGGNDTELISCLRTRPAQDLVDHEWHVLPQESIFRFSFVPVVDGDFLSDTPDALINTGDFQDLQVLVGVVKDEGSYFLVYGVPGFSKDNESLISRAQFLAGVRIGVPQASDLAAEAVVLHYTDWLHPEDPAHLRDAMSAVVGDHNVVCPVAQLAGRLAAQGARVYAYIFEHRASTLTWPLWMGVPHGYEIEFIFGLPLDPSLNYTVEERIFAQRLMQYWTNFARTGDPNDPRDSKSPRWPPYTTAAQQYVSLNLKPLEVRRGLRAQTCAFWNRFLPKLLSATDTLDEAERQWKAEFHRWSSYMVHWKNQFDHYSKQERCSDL

[7] = target: Amyloid-beta precursor protein (Homo sapiens) (UniProt P05067); experiment: Inhibition of amyloid beta (1 to 42) (unknown origin) self-induced aggregation after 24 hrs by ThT-based fluorometric method; outline: as §1
[8] = Solubility of the compound in water; type: physicochemical; conditions: buffer
[9] = Metal chelating activity assessed as compound-Cu2+ complex formation by measuring red shift at 37.5 uM after 30 mins by UV-vis spectrophotometric method
Outline: (§3)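 UV absorption scanned from 200 to 600 nm after 30 min at room temperature in methanol. Compound and each metal salt (CuCl2, ZnCl2, AlCl3, FeSO4) were at 37.5 µM final. Spectra compared with and without metal.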

[10] = Metal chelating activity assessed as compound-Zn2+ complex formation by measuring shift in maximum absorption wavelength at 37.5 uM after 30 mins by UV-vis spectrophotometric method; outline: as §3
[11] = Antioxidant activity assessed as trolox equivalents of AAPH radical scavenging activity at 1 to 10 uM preincubated for 15 mins followed by AAPH addition measured every 60 sec for 90 mins by ORAC-FL assay; type: functional
Outline: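 ORAC-FL in 75 mM phosphate buffer pH 7.4. Compound at 1–10 µM with fluorescein (150 nM final), pre-incubated 15 min at 37 °C, then AAPH added (12 mM final). Fluorescence read every minute for 90 min, ex 485/em 535 nm. Curves normalised to the FL+AAPH blank. Trolox standard 1–8 µM. Duplicates, ≥3 independent assays. Results given as µM Trolox equivalent per µM compound.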

PC-12 [12] = experiment: Neuroprotective activity against H2O2 induced cell injury in rat PC12 cells assessed as increase in cell viability preincubated for 24 hrs followed by incubation with H2O2 for 2 hrs measured after 24 hrs by MTT assay; type: functional, cell-based; outline: as §2
Mus musculus = experiment: Reversal of scopolamine-induced memory impairment in po dosed Kunming mouse assessed as increase in step-down latency time administered 60 mins prior to training trial followed by scopolamine challenge at 30 mins post dose measured 24 hrs after training trial by passive avoidance test; type: functional, organism-based
Outline: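 Kunming mice, 18–22 g, six weeks old, either sex; 10 per group. Oral dosing 1 h before training (test compound 3.67, 7.33, 22 mg/kg; donepezil 5.0 mg/kg), scopolamine 3 mg/kg i.p. 30 min later. Training: 0.5 mA, 2 s foot shock on stepping off the block. Step-down latency measured 24 h later. Mean ± SEM.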

[13] = Solubility of the compound in DMEM in presence of 10% FBS; type: physicochemical

Q: What does the source list for `CCN(CCCCNC(=O)COc1ccc(-c2cc(=O)c3c(O)c(OC)c(OC)cc3o2)cc1)Cc1ccccc1OC`?
A: IC50 (Acetylcholinesterase [1]): 15.9 µM; inhibition [2]: Active; Activity (SH-SY5Y): Non-Toxic; inhibition [3]: 43.4%; inhibition [4]: 75.2%; viability at 1 µM (PC-12 [5]): 67.6%; IC50 (Acetylcholinesterase [6]): 51 nM; inhibition [7]: Dose-dependent effect; solubility [8]: Insoluble; Activity [9]: Active; Activity [10]: inactive; Activity [11]: 1.13 equiv; Activity (PC-12 [12]): Dose-dependent effect; Activity (Mus musculus): Dose-dependent effect; solubility [13]: Insoluble
